Data reported in ChEMBL document CHEMBL4261485, “Towards the rational design of novel drugs based on solubility, partitioning/distribution, biomimetic permeability and biological activity exemplified by 1,2,4-thiadiazole derivatives” (Medchemcomm, 2017).
In brackets after ≈: the same amount, converted by molar mass.

How the values were obtained:
[1] = 1-hexane/buffer partition co-efficient of compound in neutral form at pH 7.4 at 298 K after 24 hrs by shake flask method; assay type: physicochemical; conditions: pH 7.4, 24 h
[2] = Permeability of compound at 5 mM using lipid layer at pH 7.4 at 298 K by spectrophotometric method; assay type: ADME; conditions: not told
[3] = Thermodynamic solubility of compound in buffer at 298 +/- 0.1 K after 24 hrs by shake flask method; assay type: physicochemical; conditions: read-out: Therm_solubility
In short: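 Shake flask at 298 K (±0.1 K). Phosphate buffer pH 7.4 (I = 0.15 mol L−1) was stirred with solid for 24 h, an equilibration time chosen from kinetic plateau experiments. Aliquot was centrifuged 5 min at 298 K, then isothermally filtered (0.45 μm) and diluted. Concentration was read by UV spectrophotometry (200–400 nm). Value is the mean of at least three replicates.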

[4] = Apparent permeability of compound at 5 mM using permeapad barrier at pH 7.4 at 298 K by spectrophotometric method; assay type: ADME; conditions: not told
In short: (§1)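 Franz diffusion cell at 298 K (±0.1 K). The donor (lower) chamber held 8 ml of drug solution, approximately 5 mM, in phosphate buffer saline (74 mM phosphate, pH 7.3–7.4, 280–290 mOsm with NaCl). The acceptor chamber held 1.5 ml buffer. Barrier was Permeapad or the support layer alone, without phospholipids. Cumulative permeated moles per barrier area were plotted against time in seconds. Replicates were at least triplicate, and Papp is the mean of the replicates.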

Rattus norvegicus = organism: Rattus norvegicus; assay: Modulation of glutamate receptor in synaptosomes of rat brain cortex assessed as change in glutamate-induced 45Ca2+ uptake (K43/21) after 5 mins by liquid scintillation counting method; assay type: subcellular; parameters: concentration or dose not given beside the values
In short: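 Cortical synaptosomes (P2 fraction) from 9–10-day-old rats suspended in HEPES buffer pH 7.4 (NaCl, KCl, glucose; protein 1.5–2 mg mL−1), final Ca2+ 1.25 mM. 45Ca2+ uptake stimulated with 200 μM glutamate, 5 min at […]; stopped by GF/B filtration and three cold-buffer washes; beta counting. Uptake = stimulated minus unstimulated label, % of control; triplicate.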

[5] = Permeability of compound at 5 mM using support layer at pH 7.4 at 298 K by spectrophotometric method; assay type: ADME; conditions: not told; in short: as §1
[6] = 1-octanol/buffer distribution co-efficient, log D of compound at pH 7.4 at 298 K after 24 hrs by shake flask method; assay type: physicochemical
In short: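 Shake flask. Buffer (pH 7.4) and 1-octanol were pre-saturated by vigorous mixing for 24 h at 298 K (±0.1 K) and then allowed to separate. Compound was dissolved in the buffer-saturated octanol as stock, then mixed with the octanol-saturated buffer for 24 h at 298 K. Both phases were quantified by UV spectrophotometry against calibration curves. D = Coct/Cbuf.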

[7] = 1-octanol/buffer partition co-efficient of compound in neutral form at pH 7.4 at 298 K after 24 hrs by shake flask method; assay type: physicochemical; conditions: pH 7.4, 24 h
[8] = 1-hexane/buffer distribution co-efficient, log D of compound at pH 7.4 at 298 K after 24 hrs by shake flask method; assay type: physicochemical; conditions: pH 7.4, 24 h

Compound	K [1]	Papp at 5000 µM [2]	solubility thermodynamic at 24 h [3]	Papp at 5000 µM [4]	Activity (Rattus norvegicus)	Papp at 5000 µM [5]	logD at 24 h [6]	K [7]	logD [8]
CC(Cc1nsc(Nc2ccc(Cl)c(Cl)c2)n1)NC1CC(C)(C)NC(C)(C)C1 (configuration not stated)	72.3	26.1 ×10⁻⁶ cm/s	7.45 mM (≈ 3300 µg/mL)	9.8 ×10⁻⁶ cm/s	305%	15.7 ×10⁻⁶ cm/s	1.1	–	–
Cc1cc(Nc2nc(CC(C)O)ns2)no1 (configuration not stated)	0.18	–	–	–	109%	–	1.65	45	–
CSc1cccc(Nc2nc(CC(C)O)ns2)c1 (configuration not stated)	0.48	–	–	–	86.7%	–	1.97	94	–
Cc1ccc(Nc2nc(CC(C)NC3CC(C)(C)NC(C)(C)C3)ns2)cc1 (configuration not stated)	89.3	22.8 ×10⁻⁶ cm/s	8.37 mM (≈ 3240 µg/mL)	12.2 ×10⁻⁶ cm/s	128%	26.3 ×10⁻⁶ cm/s	0.82	4.44 ×10⁴ No_unit	–
Cc1ccc(Nc2nc(CC(C)O)ns2)cc1 (configuration not stated)	0.31	–	2.19 mM (≈ 546 µg/mL)	–	85%	–	2.65	445	–
CC(Cc1nsc(NC2CC2)n1)NC1CC(C)(C)NC(C)(C)C1 (configuration not stated)	655.5	6.8 ×10⁻⁶ cm/s	310 mM (≈ 105000 µg/mL)	5.4 ×10⁻⁶ cm/s	86%	27.6 ×10⁻⁶ cm/s	0.0828	3.19 ×10³ No_unit	–
COc1ccc(Nc2nc(CC(C)O)ns2)cc1 (configuration not stated)	0.58	–	3.04 mM (≈ 807 µg/mL)	–	108%	–	2.31	205	–
CC(O)Cc1nsc(Nc2ccc(F)c(Cl)c2)n1 (configuration not stated)	0.16	–	–	–	75%	–	2.35	226	–
Cc1ccc(Cl)cc1Nc1nc(CC(C)O)ns1 (configuration not stated)	0.56	–	0.445 mM (≈ 126 µg/mL)	–	88%	–	3.02	–	–
Cc1ccc(Cl)cc1Nc1nc(CC(C)NC2CC(C)(C)NC(C)(C)C2)ns1 (configuration not stated)	112.8	26.9 ×10⁻⁶ cm/s	4.86 mM (≈ 2050 µg/mL)	14.4 ×10⁻⁶ cm/s	177%	30.8 ×10⁻⁶ cm/s	0.839	4.56 ×10⁴ No_unit	–
Cc1cc(Nc2nc(CC(C)NC3CC(C)(C)NC(C)(C)C3)ns2)no1 (configuration not stated)	258.6	3.7 ×10⁻⁶ cm/s	14.1 mM (≈ 5340 µg/mL)	3.4 ×10⁻⁶ cm/s	108%	31.7 ×10⁻⁶ cm/s	-0.426	–	–
CC(Cc1nsc(Nc2ccc(F)c(Cl)c2)n1)NC1CC(C)(C)NC(C)(C)C1 (configuration not stated)	42	30.9 ×10⁻⁶ cm/s	9.24 mM (≈ 3940 µg/mL)	13.9 ×10⁻⁶ cm/s	189%	25.4 ×10⁻⁶ cm/s	0.699	3.25 ×10⁴ No_unit	–
CC(Cc1nsc(Nc2ccc(Cl)cc2)n1)NC1CC(C)(C)NC(C)(C)C1 (configuration not stated)	73	14.1 ×10⁻⁶ cm/s	3.72 mM (≈ 1520 µg/mL)	8.6 ×10⁻⁶ cm/s	172%	21.9 ×10⁻⁶ cm/s	0.262	1.22 ×10⁴ No_unit	–
CC(Cc1nsc(Nc2ccc(F)cc2)n1)NC1CC(C)(C)NC(C)(C)C1 (configuration not stated)	158	18.6 ×10⁻⁶ cm/s	18.2 mM (≈ 7130 µg/mL)	8.7 ×10⁻⁶ cm/s	112%	16.3 ×10⁻⁶ cm/s	0.881	5.06 ×10⁴ No_unit	–
CC(Cc1nsc(Nc2ccc(Br)cc2)n1)NC1CC(C)(C)NC(C)(C)C1 (configuration not stated)	85	9.5 ×10⁻⁶ cm/s	3.49 mM (≈ 1580 µg/mL)	6.5 ×10⁻⁶ cm/s	82%	25.8 ×10⁻⁶ cm/s	0.31	1.36 ×10⁴ No_unit	–
CSc1cccc(Nc2nc(CC(C)NC3CC(C)(C)NC(C)(C)C3)ns2)c1 (configuration not stated)	92.9	18.2 ×10⁻⁶ cm/s	12 mM (≈ 5040 µg/mL)	10.1 ×10⁻⁶ cm/s	117%	22.8 ×10⁻⁶ cm/s	0.643	2.92 ×10⁴ No_unit	–
Cc1ccc(Nc2nc(CC(C)NC3CC(C)(C)NC(C)(C)C3)ns2)cc1Cl (configuration not stated)	20.6	39.5 ×10⁻⁶ cm/s	5.57 mM (≈ 2350 µg/mL)	13.5 ×10⁻⁶ cm/s	214%	20.6 ×10⁻⁶ cm/s	1.04	7.31 ×10⁴ No_unit	0.0031
CC(O)Cc1nsc(Nc2ccc(Cl)cc2)n1 (configuration not stated)	0.46	–	0.484 mM (≈ 130 µg/mL)	–	89%	–	2.58	380	–
CC(O)Cc1nsc(Nc2ccc(F)cc2)n1 (configuration not stated)	0.32	–	3.4 mM (≈ 861 µg/mL)	–	88%	–	2.5	316	–
Cc1ccc(Nc2nc(CC(C)O)ns2)cc1Cl (configuration not stated)	1.68	–	0.483 mM (≈ 137 µg/mL)	–	87%	–	3.02	1.038 ×10³ No_unit	–
CC(O)Cc1nsc(Nc2ccc(Cl)c(Cl)c2)n1 (configuration not stated)	0.17	–	–	–	51%	–	2.79	610	–
